Published values of several laboratories.
Lines come from different studies, so protocols differ.
Matrix: plasma

| Structure (SMILES) | species | route | dose | notes | quantity | value |
| --- | --- | --- | --- | --- | --- | --- |
| CCCc1nc2c(C)cc(-c3nc4ccccc4n3C)cc2n1Cc1ccc(-c2ccccc2C(=O)O)cc1 | male Sprague-Dawley rat | oral | 8 mg/kg | single dose | Vd/F | 46.1 L/kg |
| C[C@H]1Oc2cc(cnc2N)-c2c(nn(C)c2C#N)CN(C)C(=O)c2ccc(F)cc21 | male Sprague-Dawley rat | oral | 50 mg/kg | single dose | Vd/F | 19 L/kg |
| Cc1cc(S(=O)(=O)NC2CC(N3CC[C@@H](OC4CN(c5cccc6c5n(C)c(=O)n6C5CCC(=O)NC5=O)C4)[C@H](F)C3)C2)ccc1Nc1ncc(C(F)(F)F)c(N2CCC[C@](C)(O)C2)n1 (stereo partly drawn) | rat | intravenous | 2 mg/kg | – | Vd | 10 L/kg |
| Cc1nc(Nc2ncc(C(=O)Nc3c(C)cccc3Cl)s2)cc(N2CC[C@@H](O)C2)n1 | male Sprague-Dawley rat | intravenous | 1 mg/kg | – | Vd | 0.9 L/kg |
| CC(=O)O[C@@H]1CC[C@@]2(C)[C@@H](CC[C@]3(C)[C@@H]2C(=O)C=C2[C@@H]4[C@@H](C)[C@H](C)CC[C@]4(C)CC[C@]23C)[C@@]1(C)C(=O)O | female Wistar rat | oral | 1 mg/kg | single dose | Vd/F | 0.28 L/kg |
| CNS(=O)(=O)c1ccc(Nc2ncc(C(F)(F)F)c(N3CCC[C@](C)(O)C3)n2)c(C)c1 | rat | intravenous | 2 mg/kg | – | Vd | 3 L/kg |
| CNC(=O)c1cc(Oc2ccc(NC(=O)Nc3ccc(Cl)c(C(F)(F)F)c3)cc2)ccn1 | male Sprague-Dawley rat | oral | 100 mg/kg | single dose | Vd/F | 112 L/kg |
| Cc1cc(S(=O)(=O)NC2CC(N3CCN(CC4CCN(c5cccc6c5n(C)c(=O)n6C5CCC(=O)NC5=O)CC4)CC3)C2)ccc1Nc1ncc(C(F)(F)F)c(N2CCC[C@](C)(O)C2)n1 (stereo partly drawn) | rat | intravenous | 2 mg/kg | – | Vd | 10 L/kg |
| C1=C/COCc2cc(ccc2OCCN2CCCC2)Nc2nccc(n2)-c2cccc(c2)COC/1 | male Sprague-Dawley rat | oral | 36 mg/kg | – | Vd/F | 192 L |
